Data on two compounds can be found in ChEMBL document CHEMBL4007489, “First Bispecific Inhibitors of the Epidermal Growth Factor Receptor Kinase and the NF-κB Activity As Novel Anticancer Agents” (J Med Chem, 2017).

Activity calls are given as the source filed them. No cut-off for these calls is given here.

Data set [1] is filed under the species Homo sapiens. As to conditions: at 2.5 to 15 µM.
Data set [2] addresses Transcription factor p65 (Homo sapiens) (UniProt Q04206). The data set is described as follows: Inhibition of IL-1beta-stimulated nuclear translocation of GFP-tagged NF-kappaB-p65 (unknown origin) expressed in CHO cells at 15 uM preincubated with IL-1beta for 30 mins followed by compound addition by fluorescence assay. In kind it is cell-based.
The target of data set [3] is T1, MAP kinase-interacting serine/threonine-protein kinase 2 (Homo sapiens, UniProt Q9HBH9). The data set is described as follows: Inhibition of human full length N-terminal GST-tagged MNK2 expressed in baculovirus expression system at 5 uM.
Target sequence in this assay (Q9HBH9 whole entry, looked up): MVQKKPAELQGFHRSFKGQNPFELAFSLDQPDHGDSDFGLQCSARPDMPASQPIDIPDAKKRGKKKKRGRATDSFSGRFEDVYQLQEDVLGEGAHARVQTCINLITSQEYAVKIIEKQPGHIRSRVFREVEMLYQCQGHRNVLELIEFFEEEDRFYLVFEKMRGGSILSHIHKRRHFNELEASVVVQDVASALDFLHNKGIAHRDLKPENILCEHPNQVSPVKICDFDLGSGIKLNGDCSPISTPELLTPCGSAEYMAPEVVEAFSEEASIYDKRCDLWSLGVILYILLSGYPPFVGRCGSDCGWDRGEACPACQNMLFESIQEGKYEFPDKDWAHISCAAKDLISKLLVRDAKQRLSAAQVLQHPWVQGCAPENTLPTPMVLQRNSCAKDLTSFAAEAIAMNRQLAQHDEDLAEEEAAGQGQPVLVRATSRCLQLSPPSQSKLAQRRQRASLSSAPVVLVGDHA
The nature of data set [4]: in vitro. As to conditions: chinese hamster, CHO-K1 cells.
Data set [5] concerns the target Serine/threonine-protein kinase pim-1 (Homo sapiens, UniProt P11309). The experiment in a line: Inhibition of human recombinant full length His-tagged PIM-1 expressed in baculovirus expression system.
Data set [6] can be described thus: cells. As to conditions: Homo sapiens, U-937. The class given is cell-based.
Data set [7] addresses T2, Proteasome Macropain subunit MB1 (Homo sapiens) (UniProt P28074).
T2 sequence (whole entry): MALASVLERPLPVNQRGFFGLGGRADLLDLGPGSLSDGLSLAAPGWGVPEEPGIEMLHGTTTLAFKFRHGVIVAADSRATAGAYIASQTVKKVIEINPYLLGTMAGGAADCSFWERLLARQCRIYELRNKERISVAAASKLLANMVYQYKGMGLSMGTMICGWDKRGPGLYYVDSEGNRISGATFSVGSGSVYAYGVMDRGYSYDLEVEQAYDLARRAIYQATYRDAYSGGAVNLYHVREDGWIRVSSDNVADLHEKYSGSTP
The experiment in a line: Inhibition of chymotrypsin like activity of 26S proteasome derived from human MDA-MB-231 cells at 50 uM. The essentials:
(§1)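 Total protein extract from MDA-MB-231 cells served as the source of 26S proteasome. Trypsin-like, chymotrypsin-like and caspase-like activities were each measured with a specific fluorigenic peptide substrate.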

Data set [8] addresses Transcription factor p65 (Homo sapiens) (UniProt Q04206). The experiment in a line: Inhibition of TNFalpha-stimulated DNA binding activity of NF-kappaB-p65 in nuclear extracts of human MDA-MB-231 cells at 2.5 to 15 uM incubated for 12 hrs followed by TNFalpha stimulation measured after 20 mins by ELISA. In short, it runs like this: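 MDA-MB-231 cells exposed to compound or DMSO for 12 h, then TNFα (20 ng/mL final) for 20 min at 37 °C. Cells washed with ice-cold PBS, nuclear extracts prepared, protein measured by Bradford. 5 μg nuclear protein incubated on immobilized NF-κB response-element oligonucleotide, bound p65 detected by primary antibody and HRP secondary, absorbance 450 nm. Binding specificity checked with competing free oligonucleotide. Triplicates.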
In general terms: An ELISA detects its analyte on a solid surface through an enzyme-linked reagent.

Data set [9] has the same target. The data set is described as follows: Inhibition of NF-kappaB-p65 binding to NF-kappaB response element oligonucleotide in nuclear extracts of 12 hrs compound pre-treated human MDA-MB-231 cells at 2.5 to 15 uM by ELISA. The essentials:
(§2)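 MDA-MB-231 cells treated with compound or DMSO for 12 h; in some runs TNFα (20 ng/mL final) added for a further 20 min at 37 °C. Nuclear extracts prepared on ice and protein measured by Bradford. 5 μg of extract incubated on plate-immobilized NF-κB response element oligonucleotide. Bound complexes detected with anti-p65 primary and HRP secondary antibody, read at 450 nm. Specificity checked by competition with free oligonucleotide; triplicates.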

The target in data set [10] is Receptor tyrosine-protein kinase erbB-4 (Homo sapiens) (UniProt Q15303). The experiment in a line: Inhibition of N-terminal GST-tagged human recombinant ERBB4 expressed in baculovirus expression system at 5 uM.
Data set [11] deals with A549. The experiment in a line: cells. In kind it is functional. As to conditions: Homo sapiens, A549, 48 h.
Data set [12] addresses Proteasome Macropain subunit (Homo sapiens) (UniProt P49721). The data set is described as follows: Inhibition of trypsin like activity of 26S proteasome derived from human MDA-MB-231 cells at 50 uM. The essentials: as §1
The target in data set [13] is Transcription factor p65 (Homo sapiens) (UniProt Q04206). The experiment in a line: Inhibition of TNFalpha-stimulated DNA binding activity of NF-kappaB-p65 in human MDA-MB-231 cells at 2.5 to 15 uM incubated for 12 hrs followed by TNFalpha stimulation measured after 20 mins by ELISA. The class given is cell-based. In short, it runs like this:
as §2

A short description of data set [14]: in vitro. The settings on record: human, HUVEC.
The target in data set [15] is Transcription factor p65 (Homo sapiens) (UniProt Q04206). The data set is described as follows: Inhibition of IL-1beta-stimulated nuclear translocation of GFP-tagged NF-kappaB-p65 (unknown origin) expressed in CHO cells at 15 uM preincubated with IL-1beta for 30 mins followed by compound addition in presence of Pluronic F127 by fluorescence assay. The class given is cell-based.

For data set [16], the target named is T1, MAP kinase-interacting serine/threonine-protein kinase 2. The data set is described as follows: Inhibition of human full length N-terminal GST-tagged MNK2 expressed in baculovirus expression system.
Target sequence in this assay (Q9HBH9 whole entry): as the sequence (Q9HBH9 whole entry, looked up) above
Data set [17] is filed under the species Homo sapiens. As to conditions: at 10 µM.
For data set [18], the system named is MDA-MB-231. The data set is described as follows: cells. The class given is functional. The settings on record: Homo sapiens, MDA-MB-231, 48 h.
Data set [19] has as its target T3, Proteasome component C5 (Homo sapiens) (UniProt P20618).
T3 sequence (whole entry): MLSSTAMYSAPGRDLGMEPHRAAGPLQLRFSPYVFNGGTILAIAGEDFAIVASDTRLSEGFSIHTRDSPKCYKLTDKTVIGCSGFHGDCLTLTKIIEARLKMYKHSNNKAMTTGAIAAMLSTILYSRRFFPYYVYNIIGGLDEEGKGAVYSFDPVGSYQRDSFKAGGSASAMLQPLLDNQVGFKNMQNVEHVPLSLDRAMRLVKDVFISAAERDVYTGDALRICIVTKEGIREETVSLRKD
The experiment in a line: Inhibition of caspase like activity of 26S proteasome derived from human MDA-MB-231 cells at 50 uM. In short, it runs like this:
as §1

The nature of data set [20]: Selectivity ratio of GI50 for HUVEC to GI50 for human MDA-MB-231 cells.
Data set [21] is described as follows: Selectivity ratio of GI50 for CHOK1 cells to GI50 for human A549 cells.
A short description of data set [22]: Selectivity ratio of GI50 for HUVEC to GI50 for human A549 cells.
In data set [23] the test system is MDA-MB-231. The experiment in a line: Potency index, ratio of gefitinib GI50 to compound GI50 for human MDA-MB-231 cells. The class given is functional.
Data set [24] addresses T4, Epidermal growth factor receptor (Homo sapiens, UniProt P00533). The experiment in a line: biochemical. The class given is cell-based.
The target in data set [25] is T4, Epidermal growth factor receptor. The settings on record: at 150 nM.
A short description of data set [26]: Selectivity ratio of GI50 for CHOK1 cells to GI50 for human MDA-MB-231 cells.

Sequence of Transcription factor p65 (Homo sapiens) (Q04206 whole entry): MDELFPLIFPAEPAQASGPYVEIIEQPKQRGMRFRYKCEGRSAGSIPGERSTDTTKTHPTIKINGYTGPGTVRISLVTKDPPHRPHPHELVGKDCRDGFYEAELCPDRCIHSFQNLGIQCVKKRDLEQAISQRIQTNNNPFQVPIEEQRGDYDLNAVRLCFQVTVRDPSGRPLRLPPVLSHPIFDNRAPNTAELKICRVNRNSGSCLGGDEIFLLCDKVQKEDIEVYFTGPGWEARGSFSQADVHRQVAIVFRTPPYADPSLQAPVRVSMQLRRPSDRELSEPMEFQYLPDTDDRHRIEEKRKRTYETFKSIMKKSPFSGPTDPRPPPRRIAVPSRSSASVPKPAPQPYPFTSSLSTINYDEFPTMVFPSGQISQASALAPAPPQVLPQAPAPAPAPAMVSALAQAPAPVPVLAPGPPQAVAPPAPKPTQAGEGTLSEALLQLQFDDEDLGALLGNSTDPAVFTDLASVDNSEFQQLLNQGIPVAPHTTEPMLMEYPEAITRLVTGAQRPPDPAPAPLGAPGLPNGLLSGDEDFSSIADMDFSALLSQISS
T4 sequence (P00533 whole entry): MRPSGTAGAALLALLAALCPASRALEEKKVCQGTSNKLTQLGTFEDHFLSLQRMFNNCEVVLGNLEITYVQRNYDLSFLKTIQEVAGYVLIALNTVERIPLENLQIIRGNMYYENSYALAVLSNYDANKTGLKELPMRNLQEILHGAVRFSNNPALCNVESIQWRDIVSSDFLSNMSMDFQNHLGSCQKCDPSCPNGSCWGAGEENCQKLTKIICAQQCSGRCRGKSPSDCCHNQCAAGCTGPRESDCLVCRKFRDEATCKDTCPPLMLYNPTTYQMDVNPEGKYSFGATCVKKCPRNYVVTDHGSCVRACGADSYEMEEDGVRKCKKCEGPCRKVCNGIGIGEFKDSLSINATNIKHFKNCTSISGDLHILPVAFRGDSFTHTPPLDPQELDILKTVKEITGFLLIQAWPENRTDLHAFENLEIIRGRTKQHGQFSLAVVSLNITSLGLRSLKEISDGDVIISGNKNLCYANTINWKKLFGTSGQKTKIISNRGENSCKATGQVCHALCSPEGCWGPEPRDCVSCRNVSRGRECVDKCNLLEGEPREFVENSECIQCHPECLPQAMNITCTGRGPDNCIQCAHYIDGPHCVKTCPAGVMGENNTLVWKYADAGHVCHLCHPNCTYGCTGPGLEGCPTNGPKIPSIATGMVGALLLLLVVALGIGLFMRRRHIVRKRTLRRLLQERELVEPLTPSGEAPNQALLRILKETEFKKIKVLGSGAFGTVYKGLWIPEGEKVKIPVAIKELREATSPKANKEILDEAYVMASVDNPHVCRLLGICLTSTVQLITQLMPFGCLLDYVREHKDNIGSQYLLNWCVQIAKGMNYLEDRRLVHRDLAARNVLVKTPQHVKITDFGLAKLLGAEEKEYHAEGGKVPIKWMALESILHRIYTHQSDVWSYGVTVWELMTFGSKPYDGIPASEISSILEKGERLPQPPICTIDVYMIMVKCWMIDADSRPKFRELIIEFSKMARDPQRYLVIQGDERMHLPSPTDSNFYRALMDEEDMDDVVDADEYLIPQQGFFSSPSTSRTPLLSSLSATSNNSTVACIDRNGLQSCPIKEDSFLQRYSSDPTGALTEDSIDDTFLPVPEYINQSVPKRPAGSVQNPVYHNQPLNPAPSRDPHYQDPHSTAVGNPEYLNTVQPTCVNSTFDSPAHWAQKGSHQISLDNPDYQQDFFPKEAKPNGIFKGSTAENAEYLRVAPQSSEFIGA
Sequence of Proteasome Macropain subunit (Homo sapiens) (P49721 whole entry): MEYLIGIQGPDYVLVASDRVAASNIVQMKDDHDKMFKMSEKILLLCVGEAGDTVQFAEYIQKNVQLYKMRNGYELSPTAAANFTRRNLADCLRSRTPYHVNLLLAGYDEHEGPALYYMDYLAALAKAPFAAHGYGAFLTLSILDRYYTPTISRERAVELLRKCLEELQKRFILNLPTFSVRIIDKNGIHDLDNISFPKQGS
Sequence of Serine/threonine-protein kinase pim-1 (P11309 whole entry): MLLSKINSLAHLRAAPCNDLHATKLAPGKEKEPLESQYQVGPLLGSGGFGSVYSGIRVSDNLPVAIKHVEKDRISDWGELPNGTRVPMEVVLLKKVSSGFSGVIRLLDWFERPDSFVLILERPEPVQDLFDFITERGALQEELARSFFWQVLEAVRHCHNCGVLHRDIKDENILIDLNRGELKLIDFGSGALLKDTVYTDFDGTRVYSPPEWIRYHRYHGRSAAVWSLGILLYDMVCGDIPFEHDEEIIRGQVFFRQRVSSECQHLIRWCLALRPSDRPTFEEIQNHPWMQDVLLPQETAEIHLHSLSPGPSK
Sequence of Receptor tyrosine-protein kinase erbB-4 (Homo sapiens) (Q15303 whole entry): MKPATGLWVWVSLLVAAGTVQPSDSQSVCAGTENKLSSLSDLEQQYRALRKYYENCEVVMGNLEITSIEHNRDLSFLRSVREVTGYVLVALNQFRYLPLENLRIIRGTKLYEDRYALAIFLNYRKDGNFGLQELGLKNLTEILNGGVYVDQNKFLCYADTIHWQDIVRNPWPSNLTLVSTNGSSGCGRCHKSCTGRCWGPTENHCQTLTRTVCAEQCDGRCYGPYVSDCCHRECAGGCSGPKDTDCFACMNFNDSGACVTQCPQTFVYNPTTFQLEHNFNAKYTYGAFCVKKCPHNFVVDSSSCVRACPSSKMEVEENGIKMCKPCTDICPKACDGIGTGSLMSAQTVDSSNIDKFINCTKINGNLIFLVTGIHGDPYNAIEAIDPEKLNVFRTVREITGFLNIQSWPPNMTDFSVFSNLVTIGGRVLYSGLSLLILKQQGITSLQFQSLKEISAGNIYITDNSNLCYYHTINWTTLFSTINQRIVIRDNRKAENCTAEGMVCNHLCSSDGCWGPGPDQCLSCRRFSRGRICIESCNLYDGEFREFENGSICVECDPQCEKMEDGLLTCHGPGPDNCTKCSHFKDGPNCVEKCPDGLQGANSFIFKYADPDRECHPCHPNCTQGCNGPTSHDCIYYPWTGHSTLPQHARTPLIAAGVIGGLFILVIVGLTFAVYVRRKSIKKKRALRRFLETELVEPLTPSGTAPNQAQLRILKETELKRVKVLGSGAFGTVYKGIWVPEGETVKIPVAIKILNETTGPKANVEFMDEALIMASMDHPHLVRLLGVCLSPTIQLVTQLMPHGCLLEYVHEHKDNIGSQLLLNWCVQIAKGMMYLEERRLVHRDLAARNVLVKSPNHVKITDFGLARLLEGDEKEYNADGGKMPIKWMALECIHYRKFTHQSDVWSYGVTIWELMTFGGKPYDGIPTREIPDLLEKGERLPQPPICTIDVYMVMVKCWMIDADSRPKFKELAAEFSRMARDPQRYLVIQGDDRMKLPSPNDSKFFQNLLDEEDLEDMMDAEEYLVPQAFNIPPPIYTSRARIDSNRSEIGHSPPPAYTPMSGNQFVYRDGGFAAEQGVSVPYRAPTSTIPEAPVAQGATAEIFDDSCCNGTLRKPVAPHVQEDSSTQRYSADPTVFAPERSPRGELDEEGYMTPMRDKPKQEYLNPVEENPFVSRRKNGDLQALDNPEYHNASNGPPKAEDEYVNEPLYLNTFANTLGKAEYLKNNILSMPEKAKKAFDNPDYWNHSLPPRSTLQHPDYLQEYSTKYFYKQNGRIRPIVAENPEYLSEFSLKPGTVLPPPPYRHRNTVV

For orientation: inhibition means how much of the control response was suppressed. What is called GI50 is the concentration giving 50% growth inhibition. A high value points to less potent growth inhibition. For orientation: IC50 means the concentration at which inhibition is half-maximal. On to `S=C(Nc1cccc(Cl)c1)Nc1ccc2ncnc(Nc3cccc(Br)c3)c2c1`, for which the inhibition entry in data set [1] was “Dose-dependent effect”; in [3], 78%; in data set [10], 54%; in data set [17] it was 97.4%. The inhibition entry in [2], in data set [7], in [8], in [9], in data set [12] and in data set [13] was “inactive” throughout. Besides, the inhibition result in [15] and in data set [19] was “inactive” each time. Further, the concentration for 50% growth inhibition (GI50) at 48 h in data set [4] amounted to 25700 nM; in data set [14] it was 11500 nM. Further, the results for the 50% inhibitory concentration (IC50) in data set [5], in data set [6] and in [16] were 1200 nM, 1900 nM and 2700 nM, respectively. For the same compound, the figures for the 50% growth inhibitory concentration (GI50) in [11] and in data set [18] were 1600 nM and 2100 nM, respectively.
For `Fc1ccc(NC(=S)Nc2ccc3ncnc(Nc4cccc(Br)c4)c3c2)cc1Cl`, the inhibition result in [2], in data set [7], in data set [12], in data set [15] and in data set [19] was “inactive” throughout. For the same compound, the results for the GI50 at 48 h in [4] and in data set [14] were 52100 nM and 14800 nM, respectively. The RatioGI50 is 49.3 in [20]; 52.1 in data set [21]; 14.8 in data set [22]; over 35 in data set [23]; 173.7 in data set [26]. The results for the IC50 in data set [6] and in data set [24] were 1000 nM and 25.3 nM, respectively. Further, the 50% growth inhibitory concentration (GI50) in data set [11] was 1000 nM; in data set [18], 300 nM. For the same compound, the inhibition in data set [25] came to 74.1%; in data set [17], 100%.
